# Data reported in PubChem BioAssay AID373 (The Scripps Research Institute Molecular Screening Center, 2006).
# Out of some 60,000 compounds screened, about 60 (0.1%) were called active. This is one part of a sample in which actives are shown more often than they occur.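 The calls were made as follows: active = activation above the screen-wide mean plus 3 SD (cut at about 4.5% in these data, passing the limit was not always enough); inactive = the rest, inconclusive results apart.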
# Target: Sphingosine 1-phosphate receptor 3 (Homo sapiens) (UniProt Q99500)
# Assay: human S1P3 receptor agonists, primary screen, cell-based, primary and confirmation, NFAT-BLA reporter (AID 373)
# In short: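 Benchmarks: high control 1 µM S1P / System: stable CHO line with human S1P3, Gα16, NFAT-BLA reporter / Dosing: single compound concentration, 4.5 µM final / Timing: 4 h compound at 37 °C, 2 h substrate at RT / Measured by: FRET β-lactamase substrate fluorescence, excitation 405 nm, 460/535 nm emission ratio, background-subtracted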
# [1] = S1P3 NFAT-BLA reporter cells, agonism, FRET ratio, at 4.5 µM, stronger effect = higher value, relative to 1 µM S1P, basal subtracted
# Chain of Sphingosine 1-phosphate receptor 3 (Homo sapiens) (Q99500 whole entry, looked up): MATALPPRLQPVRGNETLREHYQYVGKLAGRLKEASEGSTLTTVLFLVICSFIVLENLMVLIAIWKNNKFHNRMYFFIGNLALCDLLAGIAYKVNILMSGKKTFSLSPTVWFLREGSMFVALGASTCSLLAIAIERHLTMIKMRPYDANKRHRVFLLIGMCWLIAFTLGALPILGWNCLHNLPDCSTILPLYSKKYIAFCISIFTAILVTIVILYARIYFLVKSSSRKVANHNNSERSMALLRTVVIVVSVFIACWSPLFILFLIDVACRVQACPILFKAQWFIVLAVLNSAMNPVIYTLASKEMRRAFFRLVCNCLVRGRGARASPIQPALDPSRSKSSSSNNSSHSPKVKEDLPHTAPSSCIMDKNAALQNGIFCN
smiles,measurement,setting,value
CC(C)c1ccc(NC(=O)NC2CCCCC2)cc1,activation,[1],0% (inactive)
Cc1ccc2nc(NC(=O)C3CCN(S(=O)(=O)c4ccc5c(c4)oc(=O)n5C)CC3)sc2c1,activation,[1],-0.9% (inactive)
O=C(O)CCCC(=O)Nc1ccccc1-n1ccnc1,activation,[1],-0.2% (inactive)
CCCOc1cccc(C(=O)Nc2nnn(CCC)n2)c1,activation,[1],0% (inactive)
COc1ccc(-c2noc(COc3ccc(Cl)c(C)c3)n2)cc1,activation,[1],-0.7% (inactive)
Cc1cc(C)nc(N(C#N)CC(=O)Nc2ccccc2)n1,activation,[1],-0.7% (inactive)
Cc1nn(-c2cc(Cl)ccc2N)c(=O)c2ccccc12,activation,[1],-1.6% (inactive)
CCOCC(=O)NCc1ccc2c(c1)cc(C)n2C,activation,[1],-0.3% (inactive)
CN(CC(=O)NC1CCCCC1)S(=O)(=O)c1cccc2cccnc12,activation,[1],-1.1% (inactive)
COc1ccc(S(=O)(=O)N2CCC(C(=O)N3CCOCC3)CC2)cc1OC,activation,[1],-0.8% (inactive)
Cc1ccn2cc(C(=O)NC3CCN(Cc4ccccc4)CC3)nc2c1,activation,[1],-0.2% (inactive)
CC(=O)N1CCN(C(=O)Nc2cccc(C(F)(F)F)c2)CC1,activation,[1],-0.4% (inactive)
O=C(Nc1nccs1)C1CCCN1S(=O)(=O)c1cccc2cccnc12 (centres undefined),activation,[1],-0.3% (inactive)
Cc1cccc2c1N(CC(=O)OC(C)C)C(=O)C2=O,activation,[1],-0.6% (inactive)
COc1ccccc1Nc1ncnc2c1oc1ccccc12,activation,[1],-1% (inactive)
Cc1cnc(NC(=O)CSc2nnc(-c3ccc(Cl)cc3Cl)n2N)s1,activation,[1],-0.7% (inactive)
CC12CN3CC(C)(CN(C1)C3c1ccc(Cl)cc1Cl)C2=O (centres undefined),activation,[1],-0.5% (inactive)
CC(=O)Nc1ccc(NS(=O)(=O)c2cc(C)sc2C)cc1,activation,[1],-0.3% (inactive)
Cc1ccc(S(=O)(=O)N2CCC(N3CCCCCC3)CC2)cc1,activation,[1],-2.7% (inactive)
CC1COC2C(O1)N(S(C)(=O)=O)CCN2S(C)(=O)=O (centres undefined),activation,[1],-1.9% (inactive)
CCOc1ccc(C2C(C(=O)O)c3ccccc3C(=O)N2CCN2CCOCC2)cc1 (centres undefined),activation,[1],-0.7% (inactive)
CC(C)N(C(=O)Cn1c(SCC(=O)N2CCN(c3ccccc3)CC2)nc2ccccc21)C(C)C,activation,[1],0.4% (inactive)
CCn1c(SCC(=O)Nc2cccc(F)c2)nnc1-c1cc2cc(Br)ccc2o1,activation,[1],0.7% (inactive)
CC1CCN(C(=O)CSc2ccc3nnc(-c4cccc(F)c4)n3n2)CC1,activation,[1],-0.5% (inactive)
CCOc1ccc(OCC)c(NC(=O)C(NS(=O)(=O)c2ccc3c(c2)oc(=O)n3C)C(C)C)c1 (centres undefined),activation,[1],0.3% (inactive)
CC1CCN(Cc2nc3c(c(=O)n(C)c(=O)n3C)n2CCc2ccccc2)CC1,activation,[1],-0.7% (inactive)
CCc1c(C)c2c(C)[nH]nc2oc1=O,activation,[1],0.6% (inactive)
CCCCC(=O)N(c1ccc(OC)cc1)C1C=CS(=O)(=O)C1 (centres undefined),activation,[1],-0.5% (inactive)
COc1ccc(-c2nc(CS(=O)CC(=O)NCc3cccnc3)c(C)o2)cc1OC (centres undefined),activation,[1],-0.9% (inactive)
CCn1c(SCC(=O)NCc2ccco2)nnc1-c1ccc(N)cc1,activation,[1],1.1% (inactive)
CCN(CC)S(=O)(=O)c1ccc2nc(COC(=O)c3n[nH]c4ccccc34)[nH]c2c1,activation,[1],0% (inactive)
C[N+](C)(C)CCOP(=O)([O-])OC[C@H](O)CO,activation,[1],-3.9% (inactive)
c1ccc(Nc2n[nH]nc2-c2ccccc2)cc1,activation,[1],-1.7% (inactive)
O=C(c1ccc(-n2cnnn2)cc1)N1CCN(C(c2ccccc2)c2ccccc2)CC1,activation,[1],0.7% (inactive)
O=C(NCc1cn2ccsc2n1)Nc1cccc(Cl)c1,activation,[1],1.1% (inactive)
Cc1cccc(CSc2nnc(Cn3c(=O)sc4ccccc43)n2C)c1,activation,[1],-0.9% (inactive)
Cc1cc(C)cc(N(CC(=O)NCC2CCCO2)S(=O)(=O)c2c(C)noc2C)c1 (centres undefined),activation,[1],-0.2% (inactive)
CCOC(=O)c1ccc(-c2ccc(C(=O)Nc3cccnc3)o2)cc1,activation,[1],0.3% (inactive)
Cc1ccc(-c2noc(CCC(=O)Nc3ccccc3N3CCN(C)CC3)n2)cc1,activation,[1],0.8% (inactive)
CCN(CC)CCCN1C(=O)C(=O)/C(=C(/O)c2c(C)nc3ccccn23)C1c1ccc(C)o1 (centres undefined),activation,[1],0.3% (inactive)
CNC(=O)Nc1cc(C(C)(C)C)no1,activation,[1],-0.1% (inactive)
COc1ccc(CCn2c(-c3ccco3)nc3nc4ccccc4nc32)cc1OC,activation,[1],-1.1% (inactive)
Cc1ccc(-c2c3c(=O)n(C)c(=O)n(C)c3cn2-c2ccccc2O)cc1,activation,[1],0.1% (inactive)
COc1cccc(-n2c(Cc3cc(=O)[nH]c(=O)[nH]3)nnc2SCC(=O)Nc2ccccc2)c1,activation,[1],0.3% (inactive)
Cc1cccc(NC(=O)COc2ccc(Br)cc2C)n1,activation,[1],-1% (inactive)
Cc1cc(/C=N/n2cnnc2)c(C)n1-c1ccc2ncccc2c1,activation,[1],0.1% (inactive)
CCOCCCNC(=O)Cc1cc(=O)[nH]c(=O)[nH]1,activation,[1],0.5% (inactive)
O=S(=O)(Nc1ccccc1N1CCOCC1)c1ccc(Cl)s1,activation,[1],0.7% (inactive)
O=c1cc(Cn2nnc(-c3ccc(Cl)cc3)n2)nc2sccn12,activation,[1],-0.5% (inactive)
O=C(CSc1nnc(-c2ccco2)n1-c1ccccc1)NCCc1ccccc1,activation,[1],0% (inactive)
COc1ccc(C(=O)c2oc3ccc(Br)cc3c2NC(C)=O)cc1,activation,[1],-0.9% (inactive)
Cc1cc(C)c(NC(=O)CS(=O)CC(=O)Nc2cccnc2)c(C)c1 (centres undefined),activation,[1],0.3% (inactive)
COc1ccc(-n2nnc3c(=O)n(CC(=O)N4CCC(Cc5ccccc5)CC4)cnc32)cc1,activation,[1],-0.4% (inactive)
Cc1ccc(C(=O)N(CN2CCCC2=O)c2ccc(F)cc2)cc1,activation,[1],-1.3% (inactive)
CC1CC(C)CN(CC(=O)Nc2ccc(S(N)(=O)=O)cc2)C1 (centres undefined),activation,[1],-0.9% (inactive)
CN(C)c1nc2n(c(=O)n1)CCO2,activation,[1],0.6% (inactive)
c1ccc2c(c1)OCC(c1nn3cnnc3s1)O2 (centres undefined),activation,[1],-0.3% (inactive)
Cc1ccc(C(c2sc3nc(C)nn3c2O)N2CCN(c3ccc(F)cc3)CC2)cc1 (centres undefined),activation,[1],0.6% (inactive)
CC(C)(C)Oc1ncc(Br)c(OC(C)(C)C)n1,activation,[1],-0.4% (inactive)
N#Cc1c(N)n(CCOC(=O)c2ccc(Cl)cc2)c2nc3ccccc3nc12,activation,[1],2.5% (inactive)
COc1ccc(C(C)=O)cc1COC(=O)Cn1cnc2ccccc2c1=O,activation,[1],0.7% (inactive)
Cc1cc(C(F)(F)F)nn1CC(=O)N1CCCC1,activation,[1],-0.4% (inactive)
CCCc1[nH]nc2c1C(c1ccc(OC)c(Cn3nc(C)c(Br)c3C)c1)C(C#N)=C(N)O2 (centres undefined),activation,[1],-0.7% (inactive)
O=C(CN1CCOc2ccccc21)N1CCC(Cc2ccccc2)CC1,activation,[1],-0.9% (inactive)
Cc1cc(=O)[nH]c(SCC(N)=O)c1C#N,activation,[1],-1% (inactive)
CCc1nc2ccccc2n(CCOCCOCCn2c(=O)c(CC)nc3ccccc32)c1=O,activation,[1],1.3% (inactive)
O=C(CC1OC(=O)c2ccccc21)NC1CCCCC1 (centres undefined),activation,[1],-0.8% (inactive)
O=C(O)CCN1C(=O)CC2(CCCCC2)C1=O,activation,[1],-0.4% (inactive)
CCn1cc(NC(=O)Nc2ccc(OC)c(OC)c2)c(C(N)=O)n1,activation,[1],-0.9% (inactive)
C=CCn1c(=O)c2ccccc2n2c(SCC(=O)N3CCCc4ccccc43)nnc12,activation,[1],-2.3% (inactive)
OC(COc1ccc2ccccc2c1)CN1CCOCC1 (centres undefined),activation,[1],0.6% (inactive)
Cc1ccc2nc(-c3ccccc3)cc(C(=O)O)c2c1,activation,[1],0.7% (inactive)
Cc1cccc(NC(=O)C2CCCN2S(=O)(=O)c2ccc(F)cc2)c1C (centres undefined),activation,[1],-1.1% (inactive)
Cc1nc(Nc2ccc3c(c2)OCCO3)c2nnn(Cc3ccccc3Cl)c2n1,activation,[1],-1.2% (inactive)
COc1ccccc1N=C1SC(C)CN1C(=O)C1CCC1 (centres undefined),activation,[1],0.5% (inactive)
O=S(=O)(NCc1ccccn1)c1ccc(F)cc1,activation,[1],-1.2% (inactive)
Cc1cc(C)n(-c2nc(SCC(=O)N3CCCC3)c3c4c(sc3n2)CCCC4)n1,activation,[1],0% (inactive)
COCCn1c(C)cc(C(=O)CSc2ncnc3sc4c(c23)CCC4)c1C,activation,[1],-1% (inactive)
COCCNc1nc(-n2nc(C)cc2C)nc2sc3c(c12)CCCC3,activation,"S1P3 NFAT-BLA reporter cells, agonism, FRET ratio; at 4.5 µM; stronger effect = higher value; relative to 1 µM S1P, basal subtracted",18.4% (active)
same,activation,"S1P3 NFAT-BLA reporter cells, agonism, FRET ratio; measured here: confirmation screen, triplicate average; at 4.5 µM; stronger effect = higher value; relative to 1 µM S1P, basal subtracted",25.3%
CC1=CC(C)(C)N(C(=O)CSc2nccn2C)c2cc(C)ccc21,activation,[1],0.7% (inactive)
O=C(CCSCCc1ccccn1)Nc1nccs1,activation,[1],-0.7% (inactive)
COc1ccc(-c2nnc(SCC(=O)NC3CCCCC3)o2)cc1OC,activation,[1],-0.8% (inactive)
CCOC(=O)Cn1c(=O)oc2cc(S(=O)(=O)N(C)Cc3ccco3)ccc21,activation,[1],0.3% (inactive)
O=C(CN1C(=O)C2C3C=CC(C3)C2C1=O)NCCc1ccccc1Cl (centres undefined),activation,[1],0.1% (inactive)
CCOC(=O)C(C)Oc1cccc2c(=O)n(CC(=O)N3CCc4ccccc43)ccc12 (centres undefined),activation,[1],-1.6% (inactive)
Cc1cc(Nc2cccc(C)c2C)n2ncnc2n1,activation,[1],-1.3% (inactive)
COCCOC(=O)C1=C(C)NC(=O)NC1c1ccc(Cl)cc1 (centres undefined),activation,[1],-2.2% (inactive)
O=C(Cn1cnc2c(nnn2-c2ccccc2)c1=O)N1CCC(Cc2ccccc2)CC1,activation,[1],-1.2% (inactive)
COC(=O)c1ccc(OC(=O)c2nn(C)cc2Cl)c(OC)c1,activation,[1],-1% (inactive)
COc1ccc(-c2nnc(SC(=O)N3c4ccccc4Sc4ccccc43)o2)cc1,activation,[1],-1.5% (inactive)
CC1(C)CCCC2=C1CC1C(=O)N(c3ccccc3)C(=O)C1C2 (centres undefined),activation,[1],-0.8% (inactive)
C=CCNC(=O)CCCOc1cccc(C)c1,activation,[1],0.2% (inactive)
O=C(CCOc1ccccc1)NCc1ccccc1,activation,[1],0.1% (inactive)
O=C(CCC(=O)OCC(F)(F)C(F)F)NCc1ccccc1,activation,[1],-0.2% (inactive)
COc1c(Br)cc2c(C)c(C(=O)N3CCOCC3)oc2c1Br,activation,[1],1.5% (inactive)
CCCN(CCC)C(=O)C1c2ccccc2Oc2ccccc21,activation,[1],-1.3% (inactive)
COc1ccccc1CNC(=O)CCCNS(=O)(=O)c1cccc2nsnc12,activation,[1],1.2% (inactive)
COCCNC(=O)Cn1cc2c(n1)CCCCC2,activation,[1],-0.2% (inactive)
